Test results as given in ChEMBL document CHEMBL1165987, “Cyclic tripeptides from the halotolerant fungus Aspergillus sclerotiorum PT06-1” (2010).
≈ marks a conversion by molar mass, not a printed value. Calls of active or inactive are those of the source. The calls are words filed in the database; no cut-off is given here.

What was measured:
Escherichia coli = assay: Antimicrobial activity against Escherichia coli after 24 hrs by agar dilution method; format: functional, organism-based
Procedure, shortened: (§1)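 Each organism was tested separately by agar dilution. The MIC was recorded as the read-out and given in µM.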

Staphylococcus aureus = assay: Antimicrobial activity against Staphylococcus aureus after 24 hrs by agar dilution method; format: functional, organism-based; procedure, shortened: as §1
A549 = assay: Cytotoxicity against human A549 cells after 24 hrs by SRB method; format: functional, cell-based
Candida albicans = assay: Antimicrobial activity against Candida albicans after 24 hrs by agar dilution method; format: functional; procedure, shortened: as §1
HL-60 = assay: Cytotoxicity against human HL60 cells after 72 hrs by MTT assay; format: functional, cell-based

| SMILES | MIC (Escherichia coli) | MIC (Staphylococcus aureus) | MIC (Candida albicans) | inhibition (A549) | inhibition (HL-60) |
| --- | --- | --- | --- | --- | --- |
| C/C=C/C=C/C=C/C(=O)N[C@H]1CCCNC(=O)[C@H](C)N(C)C(=O)[C@H](C(C)C)NC1=O [SCLEROTIOTIDE A] | inactive | inactive | 7.5 µM (≈ 3.14 µg/mL) | inactive | inactive |
| C/C=C/C=C/C=C/C(=O)N[C@H]1CCCNC(=O)[C@H](C)NC(=O)[C@H](C(C)C)N(C)C1=O | inactive | inactive | 30 µM (≈ 12.6 µg/mL) | inactive | inactive |
| CC(C)[C@H]1C(=O)N(C)[C@@H](C)C(=O)NCCC[C@H](NC(=O)/C=C/C=C/C=O)C(=O)N1C [SCLEROTIOTIDE F] | inactive | inactive | 30 µM (≈ 12.6 µg/mL) | inactive | inactive |

Now those with a lower MIC (Candida albicans), led by results:

| MIC (Escherichia coli) | MIC (Staphylococcus aureus) | MIC (Candida albicans) | SMILES | inhibition (A549) | inhibition (HL-60) |
| --- | --- | --- | --- | --- | --- |
| inactive | inactive | 3.8 µM (≈ 1.54 µg/mL) | C/C=C/C=C/C(=O)N[C@H]1CCCNC(=O)[C@H](C)N(C)C(=O)[C@H](C(C)C)N(C)C1=O [SCLEROTIOTIDE B] | inactive | inactive |
| inactive | inactive | 6.7 µM (≈ 3.13 µg/mL) | CC(C)[C@H]1C(=O)N(C)[C@@H](C)C(=O)NCCC[C@H](NC(=O)/C=C/C=C/[C@@H](O)[C@@H](C)O)C(=O)N1C [SCLEROTIOTIDE I] | inactive | inactive |
